Source: PubChem BioAssay (several laboratories)
TRPC4 potent = TRPC4 (mouse) allosteric potentiation. Q9QUQ5. B-score at 10 µM. 310,000 tested, 0.42% active. HEK293 TRPC4beta/mu-opioid, DAMGO EC20, Fluo-4 Ca2+ flux; stronger effect = higher value;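 active = B-score of calcium response area above 5 SD of library B-scores, with initial fluorescence ratio within 5 SD of library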;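 also: B-score of integrated fluorescence ratio over time as area under calcium response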
TRPC4 inh = inhibitors of mouse TRPC4 channel | Q9QUQ5 | HEK293 TRPC4beta/mu-opioid, DAMGO-evoked Fluo4 calcium flux; stronger effect = lower value | B-score at 10 µM | 300,000 tested, 0.39% active;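 active = B-score over 3 SD under the library average, no early fluorescence shift, positive overall ratio signal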
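Signal: kinetic Fluo4 fluorescence imaging of calcium influx. Material: stable TRPC4beta/mu-opioid receptor HEK293 cells. Probe or stimulus: DAMGO in two steps, submaximal then maximal.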
Platelet DG rel = platelet dense granule release activity; AID 1663; human platelet-rich plasma, SFLLRN dense granule ATP release, luminescence; 300,000 tested, 0.22% active; inhibition, %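 (compounds screened at 7.5 µM in platelet-rich plasma)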;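 active = mean replicate score, as percent of positive control, at or above 50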
TRPC6 inh = blocks the mouse TRPC6 cation channel; Q61143; HEK293-TRPC6, membrane potential dye, ACh-evoked depolarization; stronger effect = lower value; B-score at 10 µM; 310,000 tested, 1.1% active;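 active = B-score under library mean minus 3 SD, initial fluorescence not abnormally high, positive integrated signal ratio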;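 also: B-score derived from integrated fluorescence ratio over the kinetic read; more negative B-score means stronger inhibition of depolarization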
Target sequence (Q61143 whole entry, looked up): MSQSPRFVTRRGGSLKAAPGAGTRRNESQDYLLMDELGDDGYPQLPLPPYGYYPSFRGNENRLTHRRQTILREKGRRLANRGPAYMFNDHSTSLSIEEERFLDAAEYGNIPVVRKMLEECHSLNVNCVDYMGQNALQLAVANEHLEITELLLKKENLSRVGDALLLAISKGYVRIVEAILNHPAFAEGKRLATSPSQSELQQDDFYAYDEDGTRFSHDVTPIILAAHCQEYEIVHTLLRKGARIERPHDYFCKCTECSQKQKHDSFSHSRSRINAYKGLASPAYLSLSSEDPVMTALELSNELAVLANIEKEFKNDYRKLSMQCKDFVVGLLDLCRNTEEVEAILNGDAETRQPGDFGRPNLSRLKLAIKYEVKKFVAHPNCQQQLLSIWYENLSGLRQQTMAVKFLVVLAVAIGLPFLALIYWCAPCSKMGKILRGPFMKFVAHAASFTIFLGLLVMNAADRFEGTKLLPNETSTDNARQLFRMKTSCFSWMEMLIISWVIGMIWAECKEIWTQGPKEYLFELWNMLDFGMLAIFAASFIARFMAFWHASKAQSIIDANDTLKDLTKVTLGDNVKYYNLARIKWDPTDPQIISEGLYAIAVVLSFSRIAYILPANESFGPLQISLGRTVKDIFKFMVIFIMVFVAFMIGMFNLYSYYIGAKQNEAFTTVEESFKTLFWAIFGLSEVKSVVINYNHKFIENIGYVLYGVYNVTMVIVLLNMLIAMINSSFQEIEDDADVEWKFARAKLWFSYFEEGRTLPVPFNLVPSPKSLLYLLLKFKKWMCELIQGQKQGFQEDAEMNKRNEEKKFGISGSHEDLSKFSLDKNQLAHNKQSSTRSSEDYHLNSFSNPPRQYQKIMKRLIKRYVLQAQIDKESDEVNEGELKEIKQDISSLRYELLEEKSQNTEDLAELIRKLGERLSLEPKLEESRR
TRPC4 agonist = TRPC4 (mouse) channel activation; HEK293 TRPC4beta/mu-opioid, Fluo4 calcium fluorescence; stronger effect = higher value; 310,000 tested, 0.49% active; B-score at 10 µM; Q9QUQ5;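 active = B-score above 5 SD of library B-scores, and initial fluorescence ratio not above library mean plus 5 SD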;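 also: positive B-score marks a calcium rise read as TRPC4 activation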
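system = HEK293 cells stably co-expressing mouse TRPC4beta and mu-opioid receptor | schedule = Fluo4 dye loading 45 min at room temperature, 110 s recording | measure = B-scored integrated calcium fluorescence ratio | signal = Fluo4 calcium-sensitive dye fluorescence, kinetic, 1 Hz baseline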
TRPC6 act = activators of mouse TRPC6 channel | AID 2550 | HEK293-TRPC6 membrane potential dye fluorescence; stronger effect = higher value | 310,000 tested, 0.13% active | Q61143 | B-score at 10 µM;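 active = B-score of the integrated fluorescence ratio above library mean plus 3 SD, and starting fluorescence ratio within library mean plus 5 SD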;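 also: higher score means more depolarization so channel activation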
Active calls of the source: *; i = inactive; ? = inconclusive; . = not tested or not shown. Sampled rows, rich in hits. Any-hit rate of the full collection: about 2.5%.

SMILES	TRPC4 potent	TRPC4 inh	Platelet DG rel	TRPC6 inh	TRPC4 agonist	TRPC6 act
CCCCN(C)CCNC(=O)c1cc2cc3ccc(OC)cc3nc2o1	12*	i	1	i	i	i
Cc1ccc(C23CC4CC(CC(C(=O)N(C)C)(C4)C2)C3)cc1	i	i	-3	i	i	i
COc1ccccc1/C=N\N=C(\N)c1ccccn1	i	i	-3	i	i	i
COc1ccc(CCNCc2c(OC)ccc3ccccc23)cc1OC	i	i	-3	i	i	i
Cc1onc(-c2ccccc2)c1C(=O)N1CCN(c2ncccc2C(F)(F)F)CC1	i	i	-5	i	i	i
COc1ccc(CCNC(=O)c2ccc3c(c2)S(=O)(=O)N=C2CCCCCN23)cc1	i	i	7	i	i	i
COc1cc(C(C)=O)ccc1COc1ccc(C(=O)O)cc1OC	i	i	3	i	i	i
CCOC(=O)N1CCN(C(=O)c2cc3cc(F)ccc3[nH]2)CC1	i	i	-3	i	i	i
CC(=O)N(CCC(Cc1ccccc1)c1ccc2c(c1)OCO2)Cc1ccccc1F (configuration not stated)	i	i	2	i	i	i
CCOc1ccc(/C=N/NC(=O)c2[nH]ncc2Br)c(O)c1	i	i	84*	i	i	i
Cc1ccc(-c2csc(NC(=O)C3CC=CCC3C(=O)O)c2C(=O)OC(C)C)cc1 (configuration not stated)	i	-5*	4	i	i	i
CN1CCN(c2nc3c(c(=O)n(C)c(=O)n3C)n2CC(=O)C23CC4CC(CC(C4)C2)C3)CC1	i	-6*	-9	i	i	i
O=C(NC(=S)NNC(=O)c1ccccc1O)c1cccs1	i	i	12	i	i	i
CN(C)CCC1Sc2ccccc2Oc2ccccc21 (configuration not stated)	i	-6*	4	i	i	i
CCOC(=O)C1(Cc2ccccc2)CCN(Cc2cccn2-c2cccnc2)CC1	i	i	-7	i	45*	i
CCCCC(C(=O)NC(=O)NCc1ccccc1)N1C(=O)c2ccccc2C1=O (configuration not stated)	i	-6*	9	i	i	i
COc1ccc(C(CNC(=O)Cc2ccc(-c3ccccc3)cc2)N(C)C)cc1 (configuration not stated)	i	i	1	i	202*	i
O=C(Nc1nnc(-c2ccc(F)cc2)o1)c1cccc([N+](=O)[O-])c1	i	-6*	-6	i	126*	i
C=CCn1c(SCC(=O)Nc2ccc(O)cc2)nc2sc(CC)cc2c1=O	i	i	28	i	i	i
CN1CCN(c2ccccc2NC(=O)c2cccc([N+](=O)[O-])c2)CC1	i	i	9	i	i	i
Cc1ccc(C)c(NS(=O)(=O)c2cc(C(=O)NCc3ccccn3)ccc2Cl)c1	i	i	-14	i	i	i
Cc1nnc2n(Cc3ccccc3)c(=O)c3c4c(sc3n12)COC(C(C)C)C4 (configuration not stated)	11*	i	?	i	i	i
CCOC(=O)N1CCN(C(=S)Nc2cc(OC)c(OC)cc2C(=O)OC)CC1	i	i	-3	i	i	i
Cc1cc(C(=O)N2CCCC(Nc3ccccc3)C2)c2ccc(F)cc2n1 (configuration not stated)	i	i	-9	i	i	i
Cc1ccc2cc(CN(CCCN3CCOCC3)C(c3nnnn3Cc3ccco3)C(C)C)c(=O)[nH]c2c1C (configuration not stated)	i	-9*	6	i	i	i
SMILES	TRPC4 potent	TRPC4 inh	Platelet DG rel	TRPC6 inh	TRPC4 agonist	TRPC6 act
COc1ccc(-n2ncc3c2CC(C)(C)CC3NC(=O)C2=CC(=O)CC(C)(C)O2)cc1 (configuration not stated)	i	i	27	i	i	i
CCN(CC)CCCNCC(=O)Nc1ccc(OC)c(Cl)c1	i	i	-1	i	65*	i
Cc1ccccc1-c1noc(-c2ccc(O)cc2)n1	.	.	100*	.	.	.
c1ccc(Cn2c(CN3CCCC3)nc3ccccc32)cc1	i	-7*	4	i	i	i
CCN1C(=O)c2cccc3c(S(=O)(=O)Nc4ccccc4OC)ccc1c23	i	i	-9	i	76*	i
O=C([O-])c1cc(-c2ccccc2)cc(-c2ccccc2)[n+]1Cc1ccccc1	i	i	0	-5.4*	i	i
CCCc1cc(NCCCCO)n2c(nc3ccccc32)c1C#N	i	i	-3	i	i	i
O=C(C1CCOCC1)N1CCCC(N2CCN(c3cccc(C(F)(F)F)c3)CC2)C1 (configuration not stated)	i	i	-5	i	i	i
C=C(c1ccccc1O)n1ccnc1	i	i	-3	i	i	i
NC(=O)Cc1ccc(Nc2nnc(-c3ccc(O)cc3)c3ccccc23)cc1	i	i	12	i	i	i
Cc1cc(C)nc(/N=C(\N)Nc2ccc(CC(=O)OC(C)C)cc2)n1	i	i	2	i	i	i
CCOC(=O)c1nn(-c2ccc(F)cc2)c(=O)cc1OCC(=O)Nc1ccc(OCC)cc1	i	i	-11	i	i	i
CCCc1cc(=O)oc2cc(OCC(=O)N3CCc4ccccc43)ccc12	i	i	74*	i	i	i
C(C#CCCCCCCCCC[n+]1ccccc1)#CCCCCCCCCC[n+]1ccccc1	i	i	-18	i	84*	i
CN(C)CCCN(C(=O)c1cc2ccccc2oc1=O)c1nc2ccc(F)cc2s1	i	i	-13	i	i	i
Cc1ccc(-n2c(C)cc(C(=S)N3CCOCC3)c2C)cc1C	i	i	0	i	i	i
Cc1ccc(C2CC(c3ccccc3OC(F)F)Nc3ncnn32)cc1 (configuration not stated)	i	i	51*	i	i	i
COc1ccc(S(=O)(=O)N(C)C2CCN(C)CC2)cc1	i	i	0	i	i	i
O=c1c(Cl)c(N2CCN(c3ccc(F)cc3)CC2)cnn1C12CC3CC(CC(C3)C1)C2	10*	i	-3	i	i	i
